Laboratory results from ChEMBL document CHEMBL1145100, “Structure-activity relationship of imidazo[1,2-a]pyridines as ligands for detecting beta-amyloid plaques in the brain” (J Med Chem, 2003).

Biological target: Amyloid-beta precursor protein (Homo sapiens, UniProt P05067)
Assay: Inhibition constant against [125I]-7 (TZDM) binding to Amyloid beta 1-40 aggregates
In short: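 Abeta40 peptide aggregated at 0.5 mg/mL in pH 7.4 buffer (10 mM sodium phosphate, 1 mM EDTA), 37 °C for 36-42 h with shaking. Competition in 1 mL of 40% EtOH: fibrils 10-50 nM final, radiotracer 0.05 nM, inhibitors 10^-5 to 10^-10 M. Nonspecific binding with 2 µM thioflavin-T. Incubated 3 h at room temperature, then GF/B filtration with 10% ethanol washes and gamma counting. Ki from nonlinear regression.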

Chain of Amyloid-beta precursor protein (P05067 whole entry): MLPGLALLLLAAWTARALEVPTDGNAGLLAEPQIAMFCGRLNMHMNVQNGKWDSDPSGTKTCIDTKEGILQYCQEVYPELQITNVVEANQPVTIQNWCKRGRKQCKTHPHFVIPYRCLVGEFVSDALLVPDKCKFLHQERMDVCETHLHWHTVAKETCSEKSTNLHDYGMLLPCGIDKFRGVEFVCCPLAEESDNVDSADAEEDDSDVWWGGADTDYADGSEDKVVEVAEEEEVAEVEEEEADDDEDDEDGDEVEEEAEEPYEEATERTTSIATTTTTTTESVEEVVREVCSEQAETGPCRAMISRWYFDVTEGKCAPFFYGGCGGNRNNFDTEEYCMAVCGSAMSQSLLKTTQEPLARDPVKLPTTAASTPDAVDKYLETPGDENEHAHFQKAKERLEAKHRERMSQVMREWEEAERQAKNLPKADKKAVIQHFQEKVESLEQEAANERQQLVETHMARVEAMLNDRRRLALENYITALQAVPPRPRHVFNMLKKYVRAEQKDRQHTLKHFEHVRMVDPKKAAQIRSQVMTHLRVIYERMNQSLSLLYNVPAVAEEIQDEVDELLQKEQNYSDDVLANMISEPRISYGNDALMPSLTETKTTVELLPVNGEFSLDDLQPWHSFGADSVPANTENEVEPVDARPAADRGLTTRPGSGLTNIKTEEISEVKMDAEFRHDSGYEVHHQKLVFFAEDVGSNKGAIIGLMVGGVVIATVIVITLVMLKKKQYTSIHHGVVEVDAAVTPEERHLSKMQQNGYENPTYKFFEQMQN

Ki: > 2000 nM
Compound: CN(C)c1ccc(-c2nc3ccccn3c2I)cc1
